Hits are enriched below; roughly 1.8% of the tested compounds scored in any of these assays.
MT1-MMP act inh – blockers of MT1-MMP proenzyme processing, primary screen, HT1080 RFP-PRO-GFP cells, GFP/RFP fluorescence; Matrix metalloproteinase-14 (Homo sapiens), P50281; GFP/RFP ratio fluorescence, overnight; percent of plate control window, DMSO zero; GFP/RFP ratio change, % at 20 µM; 360,000 tested, 0.061% active;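 active = GFP/RFP ratio change of at least 30% with cell ATP level not reduced by more than half and red fluorescence within 50% of control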
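Assay system: RFP-PRO-GFP reporter HT1080 cells; read-out basis: GFP/RFP fluorescence ratio; benchmarks: DMSO wells and RFP-L50D-GFP cells; doses: 20 µM single dose, 1% DMSO; schedule: overnight cell settling, then overnight compound exposure, 37 °C, 5% CO2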
SKN-1 block – suppressors of acrylamide-induced Pgst-4::GFP reporter in worms, primary screen, SKN-1 inhibitor project, whole organism, uHTS, GFP/RFP fluorescence ratio, strain VP596 | C. elegans VP596 Pgst-4::GFP/RFP ratio, 24 h | inhibition, % at 21.8 µM | 360,000 tested, 0.49% active | AID 624304, 2012;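 active = interference check ratio from 0.5 to 1.5 plus GFP to RFP signal ratio inhibition reaching or exceeding a fixed threshold, cut at about 30% in these data, passing the limit was not always enough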
rRNA inh HTS – reduced GFP signal of wild-type E. coli, primary screen, bacterial rRNA inhibitor project, GFP/RFP fluorescence, OD600, single point. 350,000 tested, 1.6% active. GFP signal change (wild-type ribosome), % (concentration not given with the values). E. coli WT GFP vs humanized-ribosome RFP mutants, 24 h; stronger effect = lower value; DMSO median 0, no signal -100;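 active = significant combined selectivity score with lowered wild-type GFP, culture density cut under 30%, mutant RFP and density less affected; inactive = any of these conditions unmet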
Cneo AK release – Cryptococcus neoformans cell lysis inducers, primary screen, AK release luminescence, single concentration | C. neoformans lysis, adenylate kinase release luminescence, 4 h; normalised: neutral wells 0, clomiphene wells 100 | lysis activity, % at 15 µM | 360,000 tested, 0.2% active;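 active = mean lysis activity across replicates of at least 80%, whatever share of replicates individually reach that level; inactive = mean lysis activity below 80%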
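Material – log-phase Cryptococcus neoformans yeast cells · Input – 5 × 10^6 yeast cells/mL · Medium – fresh YPD growth medium · Doses – single compound concentration per well · Timing – static 4 h at 37 °C with compound, 1 h detection · Detection – adenylate kinase release luminescence · Read-out – signal increase indicating cell lysis · Control set – Clomiphene as positive lysis control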
DAGLB inh – DAGLB lipase inhibitors, primary screen, biochemical, fluorescence, HTS | 340,000 tested, 0.059% active | HEK293T DAGLB membrane lysate, EnzChek fluorogenic substrate | inhibition, % at 5.17 µM; in the data active = inhibition above about 34%
Target sequence (Q8NCG7 whole entry, looked up): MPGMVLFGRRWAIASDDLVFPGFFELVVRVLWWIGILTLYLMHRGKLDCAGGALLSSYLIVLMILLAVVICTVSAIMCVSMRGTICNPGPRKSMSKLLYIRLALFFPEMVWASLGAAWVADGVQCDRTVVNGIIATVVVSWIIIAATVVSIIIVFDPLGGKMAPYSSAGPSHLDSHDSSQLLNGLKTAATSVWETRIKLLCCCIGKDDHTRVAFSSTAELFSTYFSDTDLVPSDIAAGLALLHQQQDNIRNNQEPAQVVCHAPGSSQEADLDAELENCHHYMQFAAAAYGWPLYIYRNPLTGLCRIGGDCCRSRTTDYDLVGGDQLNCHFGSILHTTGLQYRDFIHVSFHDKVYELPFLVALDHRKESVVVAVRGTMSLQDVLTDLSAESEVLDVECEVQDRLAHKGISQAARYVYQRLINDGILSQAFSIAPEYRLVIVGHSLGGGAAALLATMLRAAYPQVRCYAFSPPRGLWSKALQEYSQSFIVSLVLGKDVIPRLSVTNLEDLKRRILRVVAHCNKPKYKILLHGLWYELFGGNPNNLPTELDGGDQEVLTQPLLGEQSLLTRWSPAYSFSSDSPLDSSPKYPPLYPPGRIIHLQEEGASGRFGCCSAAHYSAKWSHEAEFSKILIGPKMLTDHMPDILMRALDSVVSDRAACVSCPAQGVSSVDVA
hiPSC survival – enhancers of single-cell hiPSC survival, primary screen, ATPlite luminescence; 100% = ROCK inhibitor wells, 0% = DMSO; survival enhancement, % at 20 µM; 360,000 tested, 0.044% active; AID 602274, 2012; in the data active = survival enhancement above about 18%;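 note: cells exposed to compounds for 16 hours before the ATP read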
Of the large screens only hits and unclear results are named; the others gave an inactive call.

O=C(N/N=C/c1cc2c(cc1Cl)OCO2)c1cc(-c2ccccc2)n[nH]1	rRNA inh HTS -23.9
O=C(NN=Cc1cccc2ccccc12)C1CC1	none
Cc1cnc(C)c(N2CCN(Cc3nc(-c4cccc(F)c4F)oc3C)CC2)n1	none (no result: Cneo AK release)
CCOc1ccc(NC(=O)/C(C#N)=C/c2cn(CC(=O)O)c3ccccc23)cc1	rRNA inh HTS -25.7
COc1ccc(NC(=O)C(C)SCc2ccccc2)cc1OC (stereo not drawn)	none
Cc1csc(-c2nc3ccccc3n2C(C)c2nc3ccccc3[nH]2)c1 (stereo not drawn)	rRNA inh HTS -30 (no result: Cneo AK release, DAGLB inh, hiPSC survival)
COc1ccccc1Cc1c(-c2ccc(F)cc2)nc2c(C)cc(Br)cn12	rRNA inh HTS -32.5 (no result: DAGLB inh)
CCOc1cccc(/C=N/NC(=O)c2cc(C3CC3)[nH]n2)c1O	rRNA inh HTS -17.1
CCCC(=O)Nc1ccc2c(c1)OC[C@@H](C)N(Cc1cccc(F)c1)C[C@@H](C)[C@H](OC)CN(C)C2=O	none (no result: MT1-MMP act inh, SKN-1 block, DAGLB inh, hiPSC survival)
c1csc(-c2cn3ccc4ccccc4c3n2)c1	SKN-1 block 39 (no result: Cneo AK release)
O=C(Nc1ccccc1)c1ccc(-c2ccc([N+](=O)[O-])cc2)o1	none (no result: Cneo AK release)
Cc1ccc(S(=O)(=O)Nc2ccc3c(c2)CC(=O)N([C@@H](C)CO)C[C@H](C)[C@H](CN(C)C(=O)NC(C)C)O3)cc1	none (no result: MT1-MMP act inh, SKN-1 block, DAGLB inh, hiPSC survival)
O=C(NCc1cccc(C(F)(F)F)c1)C1CC(c2ccccc2[N+](=O)[O-])=NO1 (stereo not drawn)	rRNA inh HTS -33.0
CN(C)S(=O)(=O)NC(c1ccccc1)c1ccccc1	SKN-1 block 35.6 (no result: rRNA inh HTS)
COc1ccc(-c2csc(CCn3nc(C)cc3C)n2)cc1	rRNA inh HTS -21.0 (no result: Cneo AK release)
COc1cccc(CC(=O)Nc2nc(-c3cc(OC)ccc3OC)cs2)c1	rRNA inh HTS -23.5 (no result: Cneo AK release)
O=C(NC1CCCCC1)N[C@@H]1C=C[C@@H](CC(=O)N2CCOCC2)O[C@@H]1CO	none (no result: MT1-MMP act inh, SKN-1 block, DAGLB inh, hiPSC survival)
CC(=O)Nc1ccc(S(=O)(=O)NCc2ccc3c(c2)cc(C)n3C)cc1	SKN-1 block 50.2
O=C(O)c1ccccc1-c1ccccc1C(=O)Nc1ccc2c(c1)oc(=O)c1ccccc12	SKN-1 block 36.2
C[C@H]1CN([C@@H](C)CO)C(=O)c2c(c3ccccc3n2C)-c2ccccc2CO[C@@H]1CN(C)C(=O)CCN(C)C	none (no result: MT1-MMP act inh, SKN-1 block, DAGLB inh, hiPSC survival)
COC(=O)[C@H]1[C@H](CO)[C@H]2Cn3c(ccc(C4=CCCC4)c3=O)[C@H]2N1C(=O)C1CCC1	none (no result: MT1-MMP act inh, SKN-1 block, DAGLB inh, hiPSC survival)
O=c1c2c(nc3n1CCCCC3)-c1ccccc1CC21CCCC1	rRNA inh HTS -36.3
O=C(Nc1ccc2oc(Cc3ccc(Cl)cc3)nc2c1)c1cccnc1	none
C[C@H]1CN([C@@H](C)CO)C(=O)c2cc(NC(=O)Nc3ccc(C(F)(F)F)cc3)ccc2O[C@H]1CN(C)C(=O)Nc1ccccc1	none (no result: MT1-MMP act inh, SKN-1 block, DAGLB inh, hiPSC survival)
CC1(C)CC(=O)/C(=C\c2cccc([N+](=O)[O-])c2)C(C)(C)N1	hiPSC survival 35.7 (no result: Cneo AK release)
C[C@H]1CN([C@@H](C)CO)C(=O)Cc2cc(NS(=O)(=O)c3ccc(F)cc3)ccc2O[C@H]1CN(C)Cc1ccc(C(=O)O)cc1	none (no result: MT1-MMP act inh, SKN-1 block, DAGLB inh, hiPSC survival)
O=C(C[C@H]1CC[C@H]2NC[C@H](O)COC[C@@H]2O1)NC1Cc2ccccc2C1	none (no result: MT1-MMP act inh, SKN-1 block, DAGLB inh, hiPSC survival)
CO[C@@H]1CN(C)C(=O)c2cc(NC(C)=O)ccc2OC[C@H](C)N(C(=O)c2cnccn2)C[C@@H]1C	none (no result: MT1-MMP act inh, SKN-1 block, DAGLB inh, hiPSC survival)

From PubChem
